From ChEMBL document CHEMBL5705905, “Pharmacological targeting of kinases MST1 and MST2 augments tissue repair and regeneration” (Sci Transl Med, 2016) come the findings set out here.

Each structure is given as a SMILES string. pKd: −log10 of the molar value.

As a reminder, the pKd is the Kd on a negative log10 scale, so that one unit is a factor of ten.

Experiment [1] addresses Calcium/calmodulin-dependent protein kinase type 1G (Homo sapiens) (UniProt Q96NX5). The experiment in a line: Inhibition of CAMK1G (unknown origin) assessed as remaining activity at 1 uM by Kinome scan method relative to control. The procedure, abridged: (§1)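 Active-site-dependent competition-binding profiling (KINOMEscan) at 1 μM against a 468-kinase panel; compound supplied from a 10 mM DMSO stock. Read-out is ctrl% = (test signal − positive control signal)/(negative control signal − positive control signal) × 100. DMSO is the negative control (100%) and a control compound the positive control (0%). Lower ctrl% means tighter binding.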

Experiment [2] deals with Serine/threonine-protein kinase DCLK1 (Homo sapiens, UniProt O15075). As to the kind of experiment: Binding affinity to DCAMKL1 (unknown origin) assessed as dissociation constant.
For experiment [3], the target named is Inhibitor of nuclear factor kappa-B kinase subunit alpha (Homo sapiens) (UniProt O15111). As to the kind of experiment: Inhibition of IKK-alpha (unknown origin) assessed as remaining activity at 1 uM by Kinome scan method relative to control.
The target of experiment [4] is G protein-coupled receptor kinase 3 (Homo sapiens) (UniProt P35626). The experiment in a line: Inhibition of GRK3 (unknown origin) assessed as remaining activity at 1 uM by Kinome scan method relative to control.
Experiment [5] has as its target NUAK family SNF1-like kinase 1 (Homo sapiens) (UniProt O60285). The experiment in a line: Inhibition of ARK5 (unknown origin) assessed as remaining activity at 1 uM by Kinome scan method relative to control. The procedure, abridged: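 Active-site-dependent competition-binding (KINOMEscan) panel of 468 kinases, test compound at 1 μM (from a 10 mM DMSO stock). Read-out is ctrl% = (test signal − positive control signal)/(negative control signal − positive control signal) × 100. DMSO is the negative control (100%) and a control compound is the positive control (0%). Lower ctrl% means tighter binding.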

For experiment [6], the target named is Interferon-induced, double-stranded RNA-activated protein kinase (Homo sapiens) (UniProt P19525). The experiment in a line: Inhibition of PRKR (unknown origin) assessed as remaining activity at 1 uM by Kinome scan method relative to control.
Experiment [7] deals with HepG2. As to the kind of experiment: Induction of apoptosis in human HepG2 cells overexpressing MST2 assessed as necrosis cells at 3 uM by annexinV staining (Rvb =0.24 %). The format is functional.
Experiment [8] has as its target Serine/threonine-protein kinase DCLK2 (Homo sapiens) (UniProt Q8N568). The experiment in a line: Inhibition of DCAMKL2 (unknown origin) assessed as remaining activity at 1 uM by Kinome scan method relative to control.
For experiment [9], the target named is Angiopoietin-1 receptor (Homo sapiens) (UniProt Q02763). As to the kind of experiment: Inhibition of TIE2 (unknown origin) assessed as remaining activity at 1 uM by Kinome scan method relative to control.
Experiment [10] has as its target Casein kinase I isoform delta (Homo sapiens) (UniProt P48730). The experiment in a line: Inhibition of CSNK1D (unknown origin) assessed as remaining activity at 1 uM by Kinome scan method relative to control. The procedure, abridged: as §1

Sequence of Serine/threonine-protein kinase DCLK1 (O15075 whole entry): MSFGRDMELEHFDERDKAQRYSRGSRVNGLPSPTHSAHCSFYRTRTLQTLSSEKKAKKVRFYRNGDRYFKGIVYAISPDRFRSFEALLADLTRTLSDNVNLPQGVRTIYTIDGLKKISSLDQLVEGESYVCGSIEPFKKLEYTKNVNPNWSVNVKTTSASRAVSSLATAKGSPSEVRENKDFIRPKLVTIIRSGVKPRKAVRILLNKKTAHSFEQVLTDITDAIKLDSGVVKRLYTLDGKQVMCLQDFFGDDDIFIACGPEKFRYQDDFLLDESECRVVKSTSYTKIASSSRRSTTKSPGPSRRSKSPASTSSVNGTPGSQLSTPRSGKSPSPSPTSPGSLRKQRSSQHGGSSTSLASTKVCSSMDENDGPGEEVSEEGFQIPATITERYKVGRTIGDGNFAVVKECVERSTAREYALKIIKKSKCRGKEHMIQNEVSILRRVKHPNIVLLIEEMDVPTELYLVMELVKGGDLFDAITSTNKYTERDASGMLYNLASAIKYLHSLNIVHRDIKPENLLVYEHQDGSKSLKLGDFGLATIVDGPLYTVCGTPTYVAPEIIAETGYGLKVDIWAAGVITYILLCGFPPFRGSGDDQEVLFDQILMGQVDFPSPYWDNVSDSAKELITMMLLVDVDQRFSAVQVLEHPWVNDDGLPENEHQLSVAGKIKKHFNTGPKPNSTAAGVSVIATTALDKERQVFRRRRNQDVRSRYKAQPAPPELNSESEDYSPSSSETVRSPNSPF
Sequence of NUAK family SNF1-like kinase 1 (Homo sapiens) (O60285 whole entry): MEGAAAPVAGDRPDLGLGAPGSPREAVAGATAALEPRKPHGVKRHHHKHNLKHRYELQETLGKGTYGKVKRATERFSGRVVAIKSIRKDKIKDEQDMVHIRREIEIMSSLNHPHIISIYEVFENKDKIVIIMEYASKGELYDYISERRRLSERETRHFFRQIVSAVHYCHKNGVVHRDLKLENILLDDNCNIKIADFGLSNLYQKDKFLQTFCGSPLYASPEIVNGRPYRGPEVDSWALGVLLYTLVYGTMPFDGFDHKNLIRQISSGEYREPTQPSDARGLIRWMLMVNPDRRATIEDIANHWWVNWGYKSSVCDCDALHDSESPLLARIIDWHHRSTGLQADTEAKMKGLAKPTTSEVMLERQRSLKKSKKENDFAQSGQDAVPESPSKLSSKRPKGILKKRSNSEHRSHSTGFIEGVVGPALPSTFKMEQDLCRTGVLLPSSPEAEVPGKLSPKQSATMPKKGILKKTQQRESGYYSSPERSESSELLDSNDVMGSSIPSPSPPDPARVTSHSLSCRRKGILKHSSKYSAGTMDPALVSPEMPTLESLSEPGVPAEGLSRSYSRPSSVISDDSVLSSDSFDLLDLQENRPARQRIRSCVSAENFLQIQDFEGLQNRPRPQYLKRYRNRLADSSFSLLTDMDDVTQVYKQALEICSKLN
Sequence of Interferon-induced, double-stranded RNA-activated protein kinase (Homo sapiens) (P19525 whole entry): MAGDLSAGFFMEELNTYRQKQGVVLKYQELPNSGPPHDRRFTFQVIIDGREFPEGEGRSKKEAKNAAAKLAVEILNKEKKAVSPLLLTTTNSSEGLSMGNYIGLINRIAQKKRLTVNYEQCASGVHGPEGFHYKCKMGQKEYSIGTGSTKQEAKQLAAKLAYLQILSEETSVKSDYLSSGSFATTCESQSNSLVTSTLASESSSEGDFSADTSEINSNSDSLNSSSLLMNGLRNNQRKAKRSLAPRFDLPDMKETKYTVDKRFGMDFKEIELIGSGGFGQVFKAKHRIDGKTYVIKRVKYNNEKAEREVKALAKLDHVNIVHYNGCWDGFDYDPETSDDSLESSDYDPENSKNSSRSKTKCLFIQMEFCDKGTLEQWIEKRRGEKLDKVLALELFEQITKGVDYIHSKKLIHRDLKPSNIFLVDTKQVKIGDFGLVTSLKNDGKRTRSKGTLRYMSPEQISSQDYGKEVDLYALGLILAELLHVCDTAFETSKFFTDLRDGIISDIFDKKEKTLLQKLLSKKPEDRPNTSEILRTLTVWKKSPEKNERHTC
Sequence of Inhibitor of nuclear factor kappa-B kinase subunit alpha (Homo sapiens) (O15111 whole entry): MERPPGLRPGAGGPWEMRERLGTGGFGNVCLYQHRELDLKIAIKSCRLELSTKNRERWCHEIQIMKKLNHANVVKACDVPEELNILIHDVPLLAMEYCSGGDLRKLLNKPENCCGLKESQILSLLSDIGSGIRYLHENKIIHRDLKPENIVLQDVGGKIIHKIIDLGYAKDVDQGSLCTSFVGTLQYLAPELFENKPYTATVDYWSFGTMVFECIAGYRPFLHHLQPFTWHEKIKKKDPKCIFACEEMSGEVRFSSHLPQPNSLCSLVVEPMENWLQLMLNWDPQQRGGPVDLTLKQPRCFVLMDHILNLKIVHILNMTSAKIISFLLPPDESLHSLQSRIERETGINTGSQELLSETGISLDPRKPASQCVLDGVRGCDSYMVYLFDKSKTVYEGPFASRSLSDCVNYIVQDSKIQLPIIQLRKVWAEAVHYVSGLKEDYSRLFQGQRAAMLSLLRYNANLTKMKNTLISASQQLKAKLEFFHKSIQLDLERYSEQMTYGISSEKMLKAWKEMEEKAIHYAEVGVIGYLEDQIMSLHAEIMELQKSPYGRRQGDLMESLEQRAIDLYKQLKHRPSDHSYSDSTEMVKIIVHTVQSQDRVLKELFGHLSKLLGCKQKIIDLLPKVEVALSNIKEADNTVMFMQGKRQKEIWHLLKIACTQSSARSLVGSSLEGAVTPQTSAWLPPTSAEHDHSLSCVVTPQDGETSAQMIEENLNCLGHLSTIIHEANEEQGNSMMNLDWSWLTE
Sequence of Casein kinase I isoform delta (Homo sapiens) (P48730 whole entry, looked up, canonical isoform): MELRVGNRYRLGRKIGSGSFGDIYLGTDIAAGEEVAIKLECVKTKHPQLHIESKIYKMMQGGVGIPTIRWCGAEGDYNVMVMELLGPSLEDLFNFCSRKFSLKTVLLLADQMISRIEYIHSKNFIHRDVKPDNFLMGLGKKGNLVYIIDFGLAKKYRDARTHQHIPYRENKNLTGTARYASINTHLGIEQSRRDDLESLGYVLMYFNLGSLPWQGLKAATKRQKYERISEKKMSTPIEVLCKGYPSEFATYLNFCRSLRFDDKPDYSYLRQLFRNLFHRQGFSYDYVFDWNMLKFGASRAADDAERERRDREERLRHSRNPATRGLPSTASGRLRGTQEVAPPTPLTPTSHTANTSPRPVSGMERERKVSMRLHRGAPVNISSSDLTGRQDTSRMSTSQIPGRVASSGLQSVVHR
Sequence of Calcium/calmodulin-dependent protein kinase type 1G (Homo sapiens) (Q96NX5 whole entry): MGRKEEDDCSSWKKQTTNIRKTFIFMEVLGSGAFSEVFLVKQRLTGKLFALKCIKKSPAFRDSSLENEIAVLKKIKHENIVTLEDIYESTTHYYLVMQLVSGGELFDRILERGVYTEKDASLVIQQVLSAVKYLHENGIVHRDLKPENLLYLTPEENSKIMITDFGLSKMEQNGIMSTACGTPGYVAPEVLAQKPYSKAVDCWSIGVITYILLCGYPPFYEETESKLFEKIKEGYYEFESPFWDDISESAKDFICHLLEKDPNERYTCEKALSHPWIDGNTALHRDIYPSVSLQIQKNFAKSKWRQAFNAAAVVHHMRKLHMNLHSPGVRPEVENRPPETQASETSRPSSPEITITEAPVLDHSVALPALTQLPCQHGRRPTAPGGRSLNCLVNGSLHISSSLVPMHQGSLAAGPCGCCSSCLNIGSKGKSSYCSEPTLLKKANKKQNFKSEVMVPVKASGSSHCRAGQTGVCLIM
Sequence of Angiopoietin-1 receptor (Homo sapiens) (Q02763 whole entry, canonical isoform): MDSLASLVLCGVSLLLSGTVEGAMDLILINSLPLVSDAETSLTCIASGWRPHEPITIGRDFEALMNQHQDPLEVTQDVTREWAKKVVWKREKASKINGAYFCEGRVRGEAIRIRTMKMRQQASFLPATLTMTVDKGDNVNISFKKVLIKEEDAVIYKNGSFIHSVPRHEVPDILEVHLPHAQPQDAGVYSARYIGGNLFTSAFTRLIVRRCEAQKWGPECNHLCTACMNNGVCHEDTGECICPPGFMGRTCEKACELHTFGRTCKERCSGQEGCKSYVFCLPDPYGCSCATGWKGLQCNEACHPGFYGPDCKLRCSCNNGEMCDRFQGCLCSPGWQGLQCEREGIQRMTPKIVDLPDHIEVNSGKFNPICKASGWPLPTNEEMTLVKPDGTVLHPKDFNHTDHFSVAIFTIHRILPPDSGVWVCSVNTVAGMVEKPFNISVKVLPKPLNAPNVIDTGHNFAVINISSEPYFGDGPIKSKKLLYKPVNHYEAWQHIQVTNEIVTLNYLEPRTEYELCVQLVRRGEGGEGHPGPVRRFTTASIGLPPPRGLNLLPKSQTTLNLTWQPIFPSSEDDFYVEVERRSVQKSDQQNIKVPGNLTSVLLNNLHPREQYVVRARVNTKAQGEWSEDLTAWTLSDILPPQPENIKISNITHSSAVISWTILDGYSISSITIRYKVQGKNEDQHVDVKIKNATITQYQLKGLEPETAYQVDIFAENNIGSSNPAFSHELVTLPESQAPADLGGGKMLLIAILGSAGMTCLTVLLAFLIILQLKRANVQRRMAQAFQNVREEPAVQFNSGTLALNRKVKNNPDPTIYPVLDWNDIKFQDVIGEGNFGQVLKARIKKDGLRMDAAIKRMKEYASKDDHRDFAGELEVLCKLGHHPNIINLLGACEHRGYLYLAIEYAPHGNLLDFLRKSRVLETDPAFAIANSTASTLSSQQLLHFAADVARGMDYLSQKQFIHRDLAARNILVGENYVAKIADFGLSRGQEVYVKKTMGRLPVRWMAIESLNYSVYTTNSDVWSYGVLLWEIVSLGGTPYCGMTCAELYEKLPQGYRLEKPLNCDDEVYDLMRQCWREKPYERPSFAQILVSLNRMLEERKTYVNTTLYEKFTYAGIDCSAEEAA

For the compound `CN1C(=O)c2sccc2N(C)c2nc(Nc3ccc(S(N)(=O)=O)cc3)ncc21`, the Activity in experiment [1] is 100%; in experiment [3], 94%; in experiment [4] it was 87%; in experiment [5] it was 96%; in experiment [6], 100%; in experiment [7], 0.27%. For the same compound, the Activity amounted to 84% in experiment [8], 74% in experiment [9] and 90% in experiment [10]. The pKd in [2] was 7.60.
